Assay results from different studies.
Protocols differ between the studies behind these lines.
Target: Myosin-IIIb (MYO3B, Homo sapiens, UniProt Q8WXR4)
Residues used in one study (Q8WXR4 1-1341): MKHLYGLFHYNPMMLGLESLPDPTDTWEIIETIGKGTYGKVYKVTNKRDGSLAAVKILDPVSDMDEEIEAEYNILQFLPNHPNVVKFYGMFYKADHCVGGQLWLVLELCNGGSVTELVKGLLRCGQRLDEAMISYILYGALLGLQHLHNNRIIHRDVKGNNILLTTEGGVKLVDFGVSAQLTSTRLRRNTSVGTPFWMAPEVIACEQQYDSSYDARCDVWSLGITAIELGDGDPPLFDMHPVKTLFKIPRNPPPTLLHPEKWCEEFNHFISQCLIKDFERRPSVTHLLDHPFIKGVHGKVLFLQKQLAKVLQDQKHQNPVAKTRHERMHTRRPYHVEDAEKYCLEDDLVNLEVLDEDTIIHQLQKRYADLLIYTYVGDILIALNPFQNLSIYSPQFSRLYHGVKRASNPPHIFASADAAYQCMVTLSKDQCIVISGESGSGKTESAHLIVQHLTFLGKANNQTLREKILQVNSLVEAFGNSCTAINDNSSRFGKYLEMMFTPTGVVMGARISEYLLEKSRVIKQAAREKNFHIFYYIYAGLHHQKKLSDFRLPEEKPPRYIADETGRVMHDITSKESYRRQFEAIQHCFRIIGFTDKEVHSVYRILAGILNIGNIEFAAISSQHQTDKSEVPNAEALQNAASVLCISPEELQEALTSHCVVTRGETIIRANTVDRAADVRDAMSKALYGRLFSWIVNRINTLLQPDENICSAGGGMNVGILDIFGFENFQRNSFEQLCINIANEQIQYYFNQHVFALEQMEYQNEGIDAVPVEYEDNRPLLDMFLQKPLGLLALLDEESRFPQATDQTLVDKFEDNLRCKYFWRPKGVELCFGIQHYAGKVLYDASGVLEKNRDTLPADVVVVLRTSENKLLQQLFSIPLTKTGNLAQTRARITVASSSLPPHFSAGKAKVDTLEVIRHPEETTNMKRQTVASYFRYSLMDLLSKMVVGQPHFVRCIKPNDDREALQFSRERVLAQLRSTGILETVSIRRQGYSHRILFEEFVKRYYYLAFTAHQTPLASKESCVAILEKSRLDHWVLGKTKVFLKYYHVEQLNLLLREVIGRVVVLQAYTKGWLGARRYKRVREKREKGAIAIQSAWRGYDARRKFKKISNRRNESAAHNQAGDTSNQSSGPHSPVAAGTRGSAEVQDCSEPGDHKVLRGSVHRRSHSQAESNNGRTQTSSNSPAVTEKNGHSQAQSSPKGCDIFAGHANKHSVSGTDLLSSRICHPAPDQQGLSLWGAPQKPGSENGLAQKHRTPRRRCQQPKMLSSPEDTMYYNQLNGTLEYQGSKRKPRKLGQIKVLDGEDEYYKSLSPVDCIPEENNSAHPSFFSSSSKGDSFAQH

| SMILES | test | setting | quantity | result |
| --- | --- | --- | --- | --- |
| O=C(O)c1ccc2c3c1cccc3c(=O)n1c3ccccc3nc21 | enzyme activity, inhibitor | 0.5 µM | remaining activity | 96.7% |
| CC(C)(O)[C@H]1CC[C@H](Nc2ccc3ncc(-c4cccc(C(F)(F)F)c4)n3n2)CC1 | enzyme activity, inhibitor | 1 µM | remaining activity | 85.1% |
| C[S+]([O-])c1ccc(-c2nc(-c3ccncc3)c(-c3ccc(F)cc3)[nH]2)cc1 (centres unmarked) | cell-free assay | 0.5 µM | remaining signal | 104% |
| Cn1nc(C(=O)NCc2ccc(C(=O)O)cc2)cc1-c1ccc2[nH]ccc2c1 | binding, competition with immobilised ligand | 0.1 µM | remaining binding | 100% |
| CCN(CC)CCNC(=O)c1c(C)[nH]c(/C=C2\C(=O)Nc3ccc(Cl)cc32)c1C | enzyme activity, inhibitor | 0.5 µM | remaining activity | 41.3% |
| O=C(Nc1cnn(-c2csc(C(=O)NC3COC3)c2)c1)Nc1ccccc1Cl | enzyme activity, inhibitor | 5 µM | remaining activity | 128% |
| CCC(=N\O)/C(C)=C/c1ccc(F)cc1 | binding, competition with immobilised ligand | 1 µM | remaining binding | 100% |
| CN1CC(Oc2cnc(C#N)cc2-c2ccn3nc(NC(=O)C4CC4)cc3c2)C1 | enzyme activity, inhibitor | 1 µM | inhibition | -2% |
| Cc1sc(C(=O)NC2COC2)cc1-n1cc(NC(=O)Nc2c(F)cccc2Cl)cn1 | enzyme activity, inhibitor | 10 µM | remaining activity | 73.5% |
| Nc1ncnc2occ(-c3ccc(NC(=O)Nc4cc(C(F)(F)F)ccc4F)cc3)c12 | cell-free assay | 20 µM | remaining signal | 25% |
| CN1CCN(C(=O)c2ccc3cc(CCNc4ccnc5ccc(C#N)cc45)ccc3c2)CC1 | binding, competition with immobilised ligand | 2 µM | inhibition | > 35% |
| CSc1cccnc1N1CCN(Cc2nc3ccccc3[nH]2)CC1 | binding, competition with immobilised ligand | 1 µM | remaining binding | 100% |
| COc1cc(Cl)c(C(=O)N[C@@H](CN[C@H]2CC[C@@H](N)CC2)Cc2ccc(C#N)cc2)cc1-c1ccc(CN[C@H](C)c2ccc(C)cc2)o1 | enzyme activity, inhibitor | 1 µM | remaining activity | 116% |
| Cc1ccc(C(=O)Nc2ccc(CN3CCN(C)CC3)c(C(F)(F)F)c2)cc1C#Cc1cnc2cccnn12 | enzyme activity | 23.5 nM | remaining activity | 79% |
